# From ChEMBL document CHEMBL4265908, “Structure-activity and structure-property relationships of novel Nrf2 activators with a 1,2,4-oxadiazole core and their therapeutic effects on acetaminophen (APAP)-induced acute liver injury” (Eur J Med Chem, 2018)
# The source made the active and inactive calls. No cut-off for these calls is given here.
# Target: T1, Nuclear factor erythroid 2-related factor 2 (Homo sapiens) (UniProt Q16236)
# T1 sequence (whole entry): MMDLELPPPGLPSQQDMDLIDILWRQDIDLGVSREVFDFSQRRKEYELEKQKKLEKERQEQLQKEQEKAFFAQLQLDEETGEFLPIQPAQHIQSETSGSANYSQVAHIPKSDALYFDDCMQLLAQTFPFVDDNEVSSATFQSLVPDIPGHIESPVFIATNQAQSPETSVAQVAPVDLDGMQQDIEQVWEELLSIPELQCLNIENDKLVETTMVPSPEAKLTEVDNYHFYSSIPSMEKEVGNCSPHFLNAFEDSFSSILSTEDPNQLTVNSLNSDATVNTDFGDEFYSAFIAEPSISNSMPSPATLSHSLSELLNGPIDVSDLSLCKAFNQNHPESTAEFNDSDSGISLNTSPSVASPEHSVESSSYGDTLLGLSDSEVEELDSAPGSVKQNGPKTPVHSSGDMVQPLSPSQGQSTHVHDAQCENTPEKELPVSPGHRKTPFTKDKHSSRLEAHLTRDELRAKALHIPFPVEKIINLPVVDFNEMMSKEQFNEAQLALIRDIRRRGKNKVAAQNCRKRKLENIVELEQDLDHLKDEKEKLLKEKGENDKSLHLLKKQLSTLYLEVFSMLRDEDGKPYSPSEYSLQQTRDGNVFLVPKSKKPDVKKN
# Test: Activation of Nrf2 in human HepG2-ARE-C8 cells assessed as induction of ARE-mediated luciferase activity at 0.01 uM after 24 hrs by luciferase reporter gene assay relative to control
# Format: cell-based
# Conditions: not given
# Summary of the method: (§1)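 HepG2-ARE-C8 cells stably carrying ARE-luciferase, grown in DMEM with 10% FBS at 37 °C and 5% CO2. Seeded at 5 × 10^4 cells/well, left overnight, then given compound diluted from a 10 mM DMSO stock for 24 h. Cells lysed and luciferase read as RLU. Inductivity = (RLUtest − RLUblank)/(RLUcontrol − RLUblank), with DMSO as control. Mean ± SEM of three experiments.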
row,Structure (SMILES),Activity
1,Cc1cccc(-c2noc(-c3ccc(F)c(F)c3)n2)n1,1.16
2,Fc1ccc(-c2nc(-c3ccc(-c4ccccc4)cc3)no2)cc1F,1.15
3,Fc1ccc(-c2nc(-c3ccc4nc[nH]c4c3)no2)cc1,1.57
4,Cc1ccnc(-c2noc(-c3ccc(F)c(F)c3)n2)c1,0.63
5,Fc1cccc(-c2nc(-c3ccc4nc[nH]c4c3)no2)c1F,1.77
6,CN(C)C=O,0.82
7,Cc1ccc(-c2noc(-c3ccc(F)c(F)c3)n2)cc1,0.67

# Second part, the compound after the results:
row,Activity,Structure (SMILES)
1,1.63,COc1cccc(-c2noc(-c3ccc(F)c(F)c3)n2)c1
2,3.85,Fc1ccc(-c2nc(-c3ccccc3F)no2)cc1F
3,1.87,COc1cc(OC)cc(-c2noc(-c3ccc(F)c(F)c3)n2)c1
4,0.96,Fc1ccc(-c2noc(-c3ccc(F)c(F)c3)n2)nc1
5,0.83,Fc1ccc(-c2nc(-c3cccc4[nH]ccc34)no2)cc1F
6,1.13,Fc1ccc(-c2nc(-c3cnccn3)no2)cc1F

# Tested on: HepG2
# Test: Cytotoxicity against human HepG2 cells at 80 uM after 24 hrs by MTT assay
# Format: cell-based
# Conditions: hepg2, 24 h
row,Structure (SMILES),Activity
1,Cc1cccc(-c2noc(-c3ccc(F)c(F)c3)n2)n1,Non-Toxic
2,Fc1ccc(-c2nc(-c3ccc(-c4ccccc4)cc3)no2)cc1F,Non-Toxic
3,Fc1ccc(-c2nc(-c3ccc4nc[nH]c4c3)no2)cc1,Non-Toxic
4,Cc1ccnc(-c2noc(-c3ccc(F)c(F)c3)n2)c1,Non-Toxic
5,Fc1cccc(-c2nc(-c3ccc4nc[nH]c4c3)no2)c1F,Non-Toxic
6,COc1cccc(-c2noc(-c3ccc(F)c(F)c3)n2)c1,Non-Toxic
7,Fc1ccc(-c2nc(-c3ccccc3F)no2)cc1F,Non-Toxic
8,COc1cc(OC)cc(-c2noc(-c3ccc(F)c(F)c3)n2)c1,Non-Toxic
9,Fc1ccc(-c2noc(-c3ccc(F)c(F)c3)n2)nc1,Non-Toxic
10,Fc1ccc(-c2nc(-c3cccc4[nH]ccc34)no2)cc1F,Non-Toxic
11,Cc1ccc(-c2noc(-c3ccc(F)c(F)c3)n2)cc1,Non-Toxic
12,Fc1ccc(-c2nc(-c3cnccn3)no2)cc1F,Non-Toxic

# Target: T1, Nuclear factor erythroid 2-related factor 2 (Homo sapiens)
# Test: Activation of Nrf2 in human HepG2-ARE-C8 cells assessed as induction of ARE-mediated luciferase activity at 0.1 uM after 24 hrs by luciferase reporter gene assay relative to control
# Format: cell-based
# Conditions: not given
# Summary of the method: as §1
row,Structure (SMILES),Activity
1,Cc1cccc(-c2noc(-c3ccc(F)c(F)c3)n2)n1,1.08
2,Fc1ccc(-c2nc(-c3ccc(-c4ccccc4)cc3)no2)cc1F,1.25
3,Cc1ccnc(-c2noc(-c3ccc(F)c(F)c3)n2)c1,1.06
4,Fc1cccc(-c2nc(-c3ccc4nc[nH]c4c3)no2)c1F,2.22
5,CN(C)C=O,1
6,Cc1ccc(-c2noc(-c3ccc(F)c(F)c3)n2)cc1,1.22

# Results, then the compound that gave them:
row,Activity,Structure (SMILES)
1,1.87,COc1cccc(-c2noc(-c3ccc(F)c(F)c3)n2)c1
2,3.96,Fc1ccc(-c2nc(-c3ccccc3F)no2)cc1F
3,1.91,COc1cc(OC)cc(-c2noc(-c3ccc(F)c(F)c3)n2)c1
4,1.97,Fc1ccc(-c2noc(-c3ccc(F)c(F)c3)n2)nc1
5,1.88,Fc1ccc(-c2nc(-c3cccc4[nH]ccc34)no2)cc1F
6,1.43,Fc1ccc(-c2nc(-c3cnccn3)no2)cc1F

# Target: T1, Nuclear factor erythroid 2-related factor 2 (Homo sapiens)
# Test: Activation of Nrf2 in human HepG2-ARE-C8 cells assessed as induction of ARE-mediated luciferase activity at 1 uM after 24 hrs by luciferase reporter gene assay relative to control
# Format: cell-based
# Conditions: not given
# Summary of the method: as §1
row,Structure (SMILES),Activity
1,Cc1cccc(-c2noc(-c3ccc(F)c(F)c3)n2)n1,2.65
2,Fc1ccc(-c2nc(-c3ccc(-c4ccccc4)cc3)no2)cc1F,6.75
3,Cc1ccnc(-c2noc(-c3ccc(F)c(F)c3)n2)c1,2.04
4,Fc1cccc(-c2nc(-c3ccc4nc[nH]c4c3)no2)c1F,3.7
5,CN(C)C=O,1.1
6,Cc1ccc(-c2noc(-c3ccc(F)c(F)c3)n2)cc1,1.85

# More lines, now with the values ahead:
row,Activity,Structure (SMILES)
1,5.35,COc1cccc(-c2noc(-c3ccc(F)c(F)c3)n2)c1
2,4.25,Fc1ccc(-c2nc(-c3ccccc3F)no2)cc1F
3,2.15,COc1cc(OC)cc(-c2noc(-c3ccc(F)c(F)c3)n2)c1
4,2.17,Fc1ccc(-c2noc(-c3ccc(F)c(F)c3)n2)nc1
5,2.01,Fc1ccc(-c2nc(-c3cccc4[nH]ccc34)no2)cc1F
6,1.95,Fc1ccc(-c2nc(-c3cnccn3)no2)cc1F

# Target: T1, Nuclear factor erythroid 2-related factor 2 (Homo sapiens)
# Test: Activation of Nrf2 in human HepG2-ARE-C8 cells assessed as induction of ARE-mediated luciferase activity at 20 uM after 24 hrs by luciferase reporter gene assay relative to control
# Format: cell-based
# Conditions: not given
# Summary of the method: as §1
row,Structure (SMILES),Activity
1,Cc1cccc(-c2noc(-c3ccc(F)c(F)c3)n2)n1,3.96
2,Fc1ccc(-c2nc(-c3ccc(-c4ccccc4)cc3)no2)cc1F,8.54
3,Cc1ccnc(-c2noc(-c3ccc(F)c(F)c3)n2)c1,8.96
4,Fc1cccc(-c2nc(-c3ccc4nc[nH]c4c3)no2)c1F,4.55
5,CN(C)C=O,1.65
6,Cc1ccc(-c2noc(-c3ccc(F)c(F)c3)n2)cc1,2.51

# Next, values leading:
row,Activity,Structure (SMILES)
1,14.2,COc1cccc(-c2noc(-c3ccc(F)c(F)c3)n2)c1
2,4.85,Fc1ccc(-c2nc(-c3ccccc3F)no2)cc1F
3,3.45,COc1cc(OC)cc(-c2noc(-c3ccc(F)c(F)c3)n2)c1
4,2.95,Fc1ccc(-c2noc(-c3ccc(F)c(F)c3)n2)nc1
5,2.36,Fc1ccc(-c2nc(-c3cccc4[nH]ccc34)no2)cc1F
6,1.81,Fc1ccc(-c2nc(-c3cnccn3)no2)cc1F

# Target: T1, Nuclear factor erythroid 2-related factor 2 (Homo sapiens)
# Test: Activation of Nrf2 in human HepG2-ARE-C8 cells assessed as induction of ARE-mediated luciferase activity at 40 uM after 24 hrs by luciferase reporter gene assay relative to control
# Format: cell-based
# Conditions: not given
# Summary of the method: as §1
row,Structure (SMILES),Activity
1,Cc1cccc(-c2noc(-c3ccc(F)c(F)c3)n2)n1,4.46
2,Fc1ccc(-c2nc(-c3ccc(-c4ccccc4)cc3)no2)cc1F,10.8
3,Cc1ccnc(-c2noc(-c3ccc(F)c(F)c3)n2)c1,9.76
4,Fc1cccc(-c2nc(-c3ccc4nc[nH]c4c3)no2)c1F,10.7
5,CN(C)C=O,2.97
6,Cc1ccc(-c2noc(-c3ccc(F)c(F)c3)n2)cc1,6.62

# Results, then the compound that gave them:
row,Activity,Structure (SMILES)
1,15.2,COc1cccc(-c2noc(-c3ccc(F)c(F)c3)n2)c1
2,5.91,Fc1ccc(-c2nc(-c3ccccc3F)no2)cc1F
3,3.55,COc1cc(OC)cc(-c2noc(-c3ccc(F)c(F)c3)n2)c1
4,5.79,Fc1ccc(-c2noc(-c3ccc(F)c(F)c3)n2)nc1
5,3.77,Fc1ccc(-c2nc(-c3cccc4[nH]ccc34)no2)cc1F
6,2.83,Fc1ccc(-c2nc(-c3cnccn3)no2)cc1F

# Target: T1, Nuclear factor erythroid 2-related factor 2 (Homo sapiens)
# Test: Activation of Nrf2 in human HepG2-ARE-C8 cells assessed as induction of ARE-mediated luciferase activity at 80 uM after 24 hrs by luciferase reporter gene assay relative to control
# Format: cell-based
# Conditions: not given
# Summary of the method: as §1
row,Structure (SMILES),Activity
1,Cc1cccc(-c2noc(-c3ccc(F)c(F)c3)n2)n1,5.68
2,Fc1ccc(-c2nc(-c3ccc(-c4ccccc4)cc3)no2)cc1F,14.7
3,Cc1ccnc(-c2noc(-c3ccc(F)c(F)c3)n2)c1,10.6
4,Fc1cccc(-c2nc(-c3ccc4nc[nH]c4c3)no2)c1F,16.5
5,Cc1ccc(-c2noc(-c3ccc(F)c(F)c3)n2)cc1,10.2

# Second part, the compound after the results:
row,Activity,Structure (SMILES)
1,16.4,COc1cccc(-c2noc(-c3ccc(F)c(F)c3)n2)c1
2,6.95,Fc1ccc(-c2nc(-c3ccccc3F)no2)cc1F
3,4.45,COc1cc(OC)cc(-c2noc(-c3ccc(F)c(F)c3)n2)c1
4,6.35,Fc1ccc(-c2noc(-c3ccc(F)c(F)c3)n2)nc1
5,4.02,Fc1ccc(-c2nc(-c3cccc4[nH]ccc34)no2)cc1F
6,3.35,Fc1ccc(-c2nc(-c3cnccn3)no2)cc1F

# Tested on: L02
# Test: Cytotoxicity against human LO2 cells at 160 uM after 24 hrs by MTT assay
# Format: cell-based
# Conditions: l02, 24 h
# Summary of the method: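 LO2 cells plated for 12 h, then treated for 24 h with 0, 0.2, 2, 20, 40, 80 or 160 μM compound diluted in medium from a DMSO stock. MTT (5 mg/mL stock) added for 4 h, formazan dissolved in DMSO, A570 read. Viability computed from OD relative to DMSO control and blank. Mean ± SD of three experiments.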
row,Structure (SMILES),Activity
1,Fc1ccc(-c2nc(-c3ccc4nc[nH]c4c3)no2)cc1,<= 20%

# Tested on: L02
# Test: Hepatoprotective activity against APAP-induced cell injury in human LO2 cells assessed as increase in cell viability at 20 uM pretreated for 24 hrs followed by APAP treatment measured after 24 hrs by MTT assay
# Format: functional
# Conditions: not given
# Summary of the method: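 LO2 cells plated for 12 h and pretreated for 24 h with 5, 10 or 20 μM compound. One arm was first transfected with 50 nM Nrf2 siRNA before receiving 20 μM compound. Medium then replaced with medium containing 8 mM APAP for 24 h. Viability by MTT at A570. Mean ± SD of three experiments.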
row,Structure (SMILES),Activity
1,CN(C)C=O,Active

# Tested on: not listed separately
# Test: Lipophilicity, log D of the compound at pH 7.4 by potentiometric titration method
# Format: physicochemical
# Conditions: buffer
# Summary of the method: (§2)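 Intrinsic aqueous solubility and logD at pH 7.4 determined by Avdeef-Bucher potentiometric titration on a pION Gemini Profiler.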
row,logD,Structure (SMILES)
1,2.86,Cc1cccc(-c2noc(-c3ccc(F)c(F)c3)n2)n1
2,4.75,Fc1ccc(-c2nc(-c3ccc(-c4ccccc4)cc3)no2)cc1F
3,2.65,Cc1ccnc(-c2noc(-c3ccc(F)c(F)c3)n2)c1
4,3.91,COc1cccc(-c2noc(-c3ccc(F)c(F)c3)n2)c1
5,4.16,Cc1ccc(-c2noc(-c3ccc(F)c(F)c3)n2)cc1

# Tested on: not listed separately
# Test: Intrinsic aqueous solubility of the compound by potentiometric titration method
# Format: physicochemical
# Conditions: not given
# Summary of the method: as §2
row,solubility [µM],Structure (SMILES)
1,200,Cc1cccc(-c2noc(-c3ccc(F)c(F)c3)n2)n1
2,16,Fc1ccc(-c2nc(-c3ccc(-c4ccccc4)cc3)no2)cc1F
3,220,Cc1ccnc(-c2noc(-c3ccc(F)c(F)c3)n2)c1
4,86,COc1cccc(-c2noc(-c3ccc(F)c(F)c3)n2)c1
5,35,Cc1ccc(-c2noc(-c3ccc(F)c(F)c3)n2)cc1
